Source: ChEMBL document CHEMBL1122984, “Synthesis and beta-lactamase inhibitory properties of 2 beta-[(acyloxy)methyl]-2-methylpenam-3 alpha-carboxylic acid 1,1-dioxides” (1985)
≈ marks a conversion by molar mass, not a printed value.

Columns and labels:
[1] = molecular target: Beta-lactamase (Staphylococcus aureus) (UniProt P00807); test: Minimum protective concentration used to protect the compound against Staphylococcus aureus A9606 beta-lactamase catalyzed hydrolysis
[2] = molecular target: Metallo-beta-lactamase type 2 (Bacteroides fragilis) (UniProt P25910); test: Minimum protective concentration used to protect the compound against Bacteroides fragilis A-22,695 beta-lactamase catalyzed hydrolysis
Sequence of Metallo-beta-lactamase type 2 (Bacteroides fragilis) (P25910 whole entry): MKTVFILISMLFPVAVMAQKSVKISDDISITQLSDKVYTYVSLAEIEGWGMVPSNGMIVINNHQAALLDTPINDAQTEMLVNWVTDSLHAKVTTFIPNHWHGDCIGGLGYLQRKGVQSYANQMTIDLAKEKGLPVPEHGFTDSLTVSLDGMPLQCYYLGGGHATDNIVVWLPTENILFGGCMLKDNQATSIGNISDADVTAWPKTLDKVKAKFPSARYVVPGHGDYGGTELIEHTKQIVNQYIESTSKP

[3] = system: TEM beta-lactamase (Klebsiella pneumoniae); test: Minimum protective concentration used to protect the compound against Klebsiella pneumoniae A20634 beta-lactamase catalyzed hydrolysis
Escherichia coli [4] = test: Compound alone was evaluated for minimum inhibitory concentration against Escherichia coli A20111; type: functional
Summary of the method: (§1)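 Agar dilution MIC: organisms deposited onto medicated agar plates with a Steers replication device.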

Escherichia coli [5] = test: Compound alone was evaluated for minimum inhibitory concentration against Escherichia coli A20107; type: functional; summary of the method: as §1
Staphylococcus aureus [6] = test: Compound alone was evaluated for minimum inhibitory concentration against Staphylococcus aureus A15033; type: functional; summary of the method: as §1
Staphylococcus aureus [7] = test: Compound alone was evaluated for minimum inhibitory concentration against Staphylococcus aureus A9606; type: functional; summary of the method: as §1
Escherichia coli [8] = test: Compound was evaluated for minimum inhibitory concentration in the presence of amoxicillin against Escherichia coli A20107; type: functional
Summary of the method: (§2)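 Agar dilution MIC of a 1:1 (w/w) mixture of test compound with amoxicillin. Organisms were applied to medicated agar plates with a Steers replicator.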

Escherichia coli [9] = test: Compound was evaluated for minimum inhibitory concentration in the presence of amoxicillin against Escherichia coli A20111; type: functional; summary of the method: as §2
Staphylococcus aureus [10] = test: Compound was evaluated for minimum inhibitory concentration in the presence of amoxicillin against Staphylococcus aureus A15033; type: functional; summary of the method: as §2
Staphylococcus aureus [11] = test: Compound was evaluated for minimum inhibitory concentration in the presence of amoxicillin against Staphylococcus aureus A9606; type: functional; summary of the method: as §2
[12] = molecular target: Carbapenem-hydrolyzing beta-lactamase KPC (Klebsiella pneumoniae) (UniProt Q9F663)
Sequence of Carbapenem-hydrolyzing beta-lactamase KPC (Klebsiella pneumoniae) (Q9F663 whole entry): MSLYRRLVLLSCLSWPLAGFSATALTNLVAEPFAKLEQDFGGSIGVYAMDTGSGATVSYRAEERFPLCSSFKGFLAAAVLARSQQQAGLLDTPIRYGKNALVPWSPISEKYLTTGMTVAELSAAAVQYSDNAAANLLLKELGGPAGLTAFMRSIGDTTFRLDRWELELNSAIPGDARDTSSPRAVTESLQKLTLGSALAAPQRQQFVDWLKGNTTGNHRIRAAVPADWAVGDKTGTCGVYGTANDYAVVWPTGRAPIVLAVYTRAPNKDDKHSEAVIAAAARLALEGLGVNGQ

Sequence of Beta-lactamase (Staphylococcus aureus) (P00807 whole entry): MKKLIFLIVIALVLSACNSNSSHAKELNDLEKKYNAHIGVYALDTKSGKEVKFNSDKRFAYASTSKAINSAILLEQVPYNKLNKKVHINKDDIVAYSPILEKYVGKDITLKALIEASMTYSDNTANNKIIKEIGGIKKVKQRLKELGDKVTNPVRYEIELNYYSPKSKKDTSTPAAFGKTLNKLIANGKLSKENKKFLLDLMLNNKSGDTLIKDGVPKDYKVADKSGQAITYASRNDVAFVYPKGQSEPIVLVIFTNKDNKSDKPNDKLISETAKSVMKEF

C[C@]1(CCl)[C@H](C(=O)O)N2C(=O)CC2S1(=O)=O (stereo partly drawn)
MPC [1]: 3.1 µg/mL
MPC [2]: 12.5 µg/mL
MPC [3]: 3.1 µg/mL

CC1(C)S[C@@H]2[C@H](NC(=O)[C@H](N)c3ccc(O)cc3)C(=O)N2[C@H]1C(=O)O [AMOXICILLIN]
MIC (Escherichia coli [4]): > 125 µg/mL
MIC (Escherichia coli [5]): > 125 µg/mL
MIC (Staphylococcus aureus [6]): 32 µg/mL (≈ 87.6 µM)
MIC (Staphylococcus aureus [7]): 32 µg/mL (≈ 87.6 µM)

C[C@]1(CO)[C@H](C(=O)O)N2C(=O)CC2S1(=O)=O (stereo partly drawn)
MPC [1]: > 100 µg/mL
MPC [2]: 100 µg/mL
MPC [3]: 6.2 µg/mL

O=C(O)[C@H]1/C(=C/CO)O[C@@H]2CC(=O)N21 [CLAVULANIC ACID]
MIC (Escherichia coli [8]): 16 µg/mL
MIC (Escherichia coli [4]): 63 µg/mL (≈ 316 µM)
MIC (Escherichia coli [5]): 63 µg/mL (≈ 316 µM)
MPC [2]: 63 µg/mL
MIC (Escherichia coli [9]): 4 µg/mL
MIC (Staphylococcus aureus [6]): 63 µg/mL (≈ 316 µM)
MIC (Staphylococcus aureus [10]): 4 µg/mL
MIC (Staphylococcus aureus [11]): 2 µg/mL
MIC (Staphylococcus aureus [7]): 32 µg/mL (≈ 161 µM)

CC1(C)[C@H](C(=O)O)N2C(=O)C[C@H]2S1(=O)=O
MPC [12]: 1.6 µg/mL

C[C@]1(CBr)[C@H](C(=O)O)N2C(=O)CC2S1(=O)=O (stereo partly drawn)
MPC [1]: 3.1 µg/mL
MPC [2]: 12.5 µg/mL
MPC [3]: 1.6 µg/mL
